The source made the active and inactive calls. The calls are words filed in the database; no cut-off is given here.
Assays:
[1] = biological target: D(3) dopamine receptor (Homo sapiens, UniProt P35462); assay: Displacement of [3H]YM-09151-2 from human dopamine D3 receptor expressed in CHOp cells; format: cell-based
[2] = biological target: D(1A) dopamine receptor (Homo sapiens, UniProt P21728); assay: Displacement of [3H]SCH-23390 from human dopamine D1 receptor expressed in LHD1 cells; format: cell-based
[3] = tested on: Mus musculus; assay: Analgesic activity in CD1 mouse assessed as inhibition of acetic acid induced writhing dosed subcutaneously 30 mins before acetic acid challenge; format: functional
Outline: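 Mice received the drug subcutaneously across a range of doses, then underwent the acetic acid induced writhing test. Inhibition of writhing was scored against a control group. Data are mean SEM, n = 5−6 mice per group. ED₅₀ was taken from the dose–response curve.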

[4] = biological target: D(2) dopamine receptor (Homo sapiens, UniProt P14416); assay: biochemical; format: cell-based, CHOp
[5] = tested on: Mus musculus; assay: Analgesic activity in CD1 mouse assessed as inhibition of acetic acid induced writhing at 2.5 mg/kg, sc dosed 30 mins before acetic acid challenge in presence of 20 mg/kg, sc KOP receptor antagonist nor-BNI; format: functional, organism-based
[6] = biological target: Delta-type opioid receptor (Homo sapiens, UniProt P41143); assay: Displacement of [3H]pCl-DPDPE from human delta opioid receptor expressed in CHO cell membranes incubated for 60 mins by liquid scintillation counting
[7] = biological target: T1, Kappa-type opioid receptor (Homo sapiens, UniProt P41145); assay: Displacement of [3H]U69,593 from human kappa opioid receptor expressed in CHO cell membranes incubated for 60 mins by liquid scintillation counting
[8] = biological target: T1, Kappa-type opioid receptor; assay: Agonist activity at human kappa opioid receptor expressed in CHO cell membranes incubated for 60 mins by [35S]GTPgammaS binding assay; format: functional
[9] = biological target: Mu-type opioid receptor (Homo sapiens, UniProt P35372); assay: Displacement of [3H]DAMGO from human mu opioid receptor expressed in CHO cell membranes incubated for 60 mins by liquid scintillation counting
[10] = biological target: Kappa-type opioid receptor (Cavia porcellus, UniProt P41144); assay: Displacement of [3H]ethylketocyclazocine from kappa opioid receptor in guinea pig brain
Kappa-type opioid receptor (Cavia porcellus, UniProt P41144), sequence (P41144 whole entry): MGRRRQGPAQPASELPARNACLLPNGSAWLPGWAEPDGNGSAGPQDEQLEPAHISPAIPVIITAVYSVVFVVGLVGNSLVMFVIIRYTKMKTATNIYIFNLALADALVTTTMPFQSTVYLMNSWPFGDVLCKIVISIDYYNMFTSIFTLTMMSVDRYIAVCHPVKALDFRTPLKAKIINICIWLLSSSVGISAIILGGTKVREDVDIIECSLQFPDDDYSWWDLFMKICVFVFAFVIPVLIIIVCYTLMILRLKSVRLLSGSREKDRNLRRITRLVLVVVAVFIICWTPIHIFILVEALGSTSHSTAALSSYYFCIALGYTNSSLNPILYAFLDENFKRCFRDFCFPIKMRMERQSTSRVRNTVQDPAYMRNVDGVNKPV

D(3) dopamine receptor, sequence (P35462 whole entry): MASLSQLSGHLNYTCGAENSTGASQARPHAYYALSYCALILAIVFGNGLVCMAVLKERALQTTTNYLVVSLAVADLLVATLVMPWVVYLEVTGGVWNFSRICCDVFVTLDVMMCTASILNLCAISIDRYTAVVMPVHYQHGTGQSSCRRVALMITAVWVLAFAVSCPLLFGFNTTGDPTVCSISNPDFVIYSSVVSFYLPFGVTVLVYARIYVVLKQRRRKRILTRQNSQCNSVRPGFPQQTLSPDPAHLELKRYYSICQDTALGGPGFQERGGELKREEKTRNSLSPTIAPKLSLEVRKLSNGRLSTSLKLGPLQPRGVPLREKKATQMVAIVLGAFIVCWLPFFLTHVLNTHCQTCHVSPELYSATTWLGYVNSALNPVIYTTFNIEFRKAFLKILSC
Mu-type opioid receptor, sequence (P35372 whole entry): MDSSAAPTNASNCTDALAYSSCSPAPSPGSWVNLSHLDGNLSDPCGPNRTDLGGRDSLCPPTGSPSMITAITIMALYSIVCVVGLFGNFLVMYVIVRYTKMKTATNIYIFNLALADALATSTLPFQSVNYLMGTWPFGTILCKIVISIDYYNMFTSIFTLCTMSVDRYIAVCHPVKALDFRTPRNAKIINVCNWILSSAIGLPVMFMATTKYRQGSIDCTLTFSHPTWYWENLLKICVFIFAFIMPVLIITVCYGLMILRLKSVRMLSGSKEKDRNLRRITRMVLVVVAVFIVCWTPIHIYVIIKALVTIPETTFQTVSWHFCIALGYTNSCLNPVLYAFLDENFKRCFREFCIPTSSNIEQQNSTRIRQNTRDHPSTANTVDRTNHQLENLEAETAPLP
T1 sequence (P41145 whole entry): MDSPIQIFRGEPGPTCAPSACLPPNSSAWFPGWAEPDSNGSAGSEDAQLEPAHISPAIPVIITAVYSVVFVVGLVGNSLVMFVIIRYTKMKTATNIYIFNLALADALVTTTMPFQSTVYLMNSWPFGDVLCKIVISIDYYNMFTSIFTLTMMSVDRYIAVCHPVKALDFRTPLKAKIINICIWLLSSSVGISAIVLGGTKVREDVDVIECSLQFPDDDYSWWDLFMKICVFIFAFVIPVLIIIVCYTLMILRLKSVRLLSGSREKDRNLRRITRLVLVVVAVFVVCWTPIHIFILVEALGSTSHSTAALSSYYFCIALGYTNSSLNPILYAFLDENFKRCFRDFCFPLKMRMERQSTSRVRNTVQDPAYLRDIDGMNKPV
D(1A) dopamine receptor, sequence (P21728 whole entry): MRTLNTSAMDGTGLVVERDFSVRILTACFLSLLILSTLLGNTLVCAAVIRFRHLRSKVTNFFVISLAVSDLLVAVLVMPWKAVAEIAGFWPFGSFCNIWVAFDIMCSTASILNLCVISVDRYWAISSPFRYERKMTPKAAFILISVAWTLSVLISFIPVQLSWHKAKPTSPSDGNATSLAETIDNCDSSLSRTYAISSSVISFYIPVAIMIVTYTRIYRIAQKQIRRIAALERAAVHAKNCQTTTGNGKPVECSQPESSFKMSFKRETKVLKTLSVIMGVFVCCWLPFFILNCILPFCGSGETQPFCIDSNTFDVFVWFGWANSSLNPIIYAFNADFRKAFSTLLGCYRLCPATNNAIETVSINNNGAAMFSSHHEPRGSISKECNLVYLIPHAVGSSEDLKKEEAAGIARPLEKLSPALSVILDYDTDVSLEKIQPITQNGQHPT
Delta-type opioid receptor, sequence (P41143 whole entry): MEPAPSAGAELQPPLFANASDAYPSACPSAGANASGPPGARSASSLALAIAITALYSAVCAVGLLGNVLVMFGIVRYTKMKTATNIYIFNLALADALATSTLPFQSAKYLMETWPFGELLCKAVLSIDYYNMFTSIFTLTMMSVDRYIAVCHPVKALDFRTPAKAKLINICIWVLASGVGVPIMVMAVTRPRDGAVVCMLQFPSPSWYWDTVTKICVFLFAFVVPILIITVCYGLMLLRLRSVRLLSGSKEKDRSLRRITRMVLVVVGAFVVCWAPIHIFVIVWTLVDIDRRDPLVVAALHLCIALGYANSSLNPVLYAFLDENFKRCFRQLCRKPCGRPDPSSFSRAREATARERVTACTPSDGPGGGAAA
D(2) dopamine receptor, sequence (P14416 whole entry): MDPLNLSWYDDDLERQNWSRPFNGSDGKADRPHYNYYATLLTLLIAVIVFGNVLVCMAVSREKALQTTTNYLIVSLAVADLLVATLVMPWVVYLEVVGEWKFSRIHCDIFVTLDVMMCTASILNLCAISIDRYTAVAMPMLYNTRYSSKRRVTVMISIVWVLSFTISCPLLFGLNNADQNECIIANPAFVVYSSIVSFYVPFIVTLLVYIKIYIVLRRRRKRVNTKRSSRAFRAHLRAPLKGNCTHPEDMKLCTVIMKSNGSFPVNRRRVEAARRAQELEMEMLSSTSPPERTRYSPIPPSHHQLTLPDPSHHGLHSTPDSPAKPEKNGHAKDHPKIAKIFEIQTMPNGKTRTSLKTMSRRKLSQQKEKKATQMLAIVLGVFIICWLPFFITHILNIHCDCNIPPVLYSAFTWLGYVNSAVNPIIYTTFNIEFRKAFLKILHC

Compound	Ki [1] [nM]	Ki [2] [µM]	Activity [3]	ED50 ([3]; CD1, sc) [mg/kg]	Ki [4] [nM]	Activity [5]	Ki [6] [µM]	Ki [7] [nM]	EC50 [8] [nM]	Ki [9] [nM]	IC50 [10] [nM]
Oc1cccc(CCN(CCc2ccccc2)CC2CCC2)c1	282	> 10	Dose-dependent effect	1.91	450	inactive	> 10				
CCCN(CCc1ccccc1)CCc1cccc(O)c1	21.8	> 10			64.4		3.71	8.13	49.1	594	57
CCCCCCN(CCc1ccccc1)CCc1cccc(O)c1	1150	> 10			831		3.57	141	647	788	
Oc1cccc(CCN(CCc2ccccc2)CC2CC2)c1	168	> 10			118		> 10				
CCCCCN(CCc1ccccc1)CCc1cccc(O)c1	1100	> 10			1420		1.32	12.6	86.4	325	
CCCCN(CCc1ccccc1)CCc1cccc(O)c1	1150	> 10			1230		2.43	10.9	46.2	412	
